The source of these data is ChEMBL document CHEMBL2062411, “Structure-activity relationship study of selective excitatory amino acid transporter subtype 1 (EAAT1) inhibitor 2-amino-4-(4-methoxyphenyl)-7-(naphthalen-1-yl)-5-oxo-5,6,7,8-tetrahydro-4H-chromene-3-carbonitrile (UCPH-101) and absolute configurational assignment using infrared and vibrational …” (J Med Chem, 2012).

SMILES strings stand for the structures.

What all share (assay type): cell-based
Experiment [1] concerns the target Excitatory amino acid transporter 1 (Homo sapiens, UniProt P43003). Kind of experiment: Inhibition of human EAAT1 expressed in HEK293 cells assessed as inhibition of 3[H]-D-Aspartate uptake after 6 mins by scintillation counting method. In short, it runs like this:
(§1)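 HEK293 cell lines expressing EAAT1, EAAT2 or EAAT3 were cultured and assayed for [³H]-D-aspartate uptake, following an earlier published protocol. Inhibition is reported as IC50 in μM, with pIC50 ± SEM.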

Experiment [2] addresses Excitatory amino acid transporter 2 (Homo sapiens, UniProt P43004). Kind of experiment: Inhibition of human EAAT2 expressed in HEK293 cells assessed as inhibition of 3[H]-D-Aspartate uptake after 6 mins by scintillation counting method. In short, it runs like this: as §1
For experiment [3], the target named is T1, Excitatory amino acid transporter 3 (Homo sapiens, UniProt P43005).
T1 sequence (P43005 whole entry): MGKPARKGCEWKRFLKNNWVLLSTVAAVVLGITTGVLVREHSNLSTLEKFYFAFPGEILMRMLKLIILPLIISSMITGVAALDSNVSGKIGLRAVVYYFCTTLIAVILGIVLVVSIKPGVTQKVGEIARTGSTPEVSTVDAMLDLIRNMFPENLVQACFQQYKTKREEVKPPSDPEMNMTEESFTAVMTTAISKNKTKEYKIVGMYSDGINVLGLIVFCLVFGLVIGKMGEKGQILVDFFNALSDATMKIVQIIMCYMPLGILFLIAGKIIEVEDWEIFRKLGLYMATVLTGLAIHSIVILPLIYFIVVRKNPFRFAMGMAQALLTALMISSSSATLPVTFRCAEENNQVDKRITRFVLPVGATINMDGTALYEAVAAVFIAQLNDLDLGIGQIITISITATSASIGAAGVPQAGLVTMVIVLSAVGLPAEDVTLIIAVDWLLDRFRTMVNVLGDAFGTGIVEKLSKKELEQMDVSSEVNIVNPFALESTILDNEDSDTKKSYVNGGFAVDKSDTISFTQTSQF
The experiment is described as follows: Inhibition of human EAAT3 expressed in HEK293 cells assessed as inhibition of 3[H]-D-Aspartate uptake after 6 mins by scintillation counting method. In short, it runs like this:
as §1

Excitatory amino acid transporter 2, sequence (P43004 whole entry): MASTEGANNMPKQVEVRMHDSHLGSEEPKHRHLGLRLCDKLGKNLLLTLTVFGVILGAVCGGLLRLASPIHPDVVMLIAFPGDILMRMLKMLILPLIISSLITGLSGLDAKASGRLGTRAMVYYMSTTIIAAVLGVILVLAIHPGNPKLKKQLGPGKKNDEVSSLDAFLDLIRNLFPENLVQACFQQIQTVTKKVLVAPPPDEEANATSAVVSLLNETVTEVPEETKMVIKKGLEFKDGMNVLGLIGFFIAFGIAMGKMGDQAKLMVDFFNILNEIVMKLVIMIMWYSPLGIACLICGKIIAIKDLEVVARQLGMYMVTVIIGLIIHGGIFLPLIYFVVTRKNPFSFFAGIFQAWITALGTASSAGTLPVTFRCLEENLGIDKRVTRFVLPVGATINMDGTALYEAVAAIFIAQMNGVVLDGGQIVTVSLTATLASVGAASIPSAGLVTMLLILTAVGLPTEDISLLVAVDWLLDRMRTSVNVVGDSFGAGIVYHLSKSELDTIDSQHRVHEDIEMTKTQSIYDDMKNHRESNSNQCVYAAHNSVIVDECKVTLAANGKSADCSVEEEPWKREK
Excitatory amino acid transporter 1, sequence (P43003 whole entry): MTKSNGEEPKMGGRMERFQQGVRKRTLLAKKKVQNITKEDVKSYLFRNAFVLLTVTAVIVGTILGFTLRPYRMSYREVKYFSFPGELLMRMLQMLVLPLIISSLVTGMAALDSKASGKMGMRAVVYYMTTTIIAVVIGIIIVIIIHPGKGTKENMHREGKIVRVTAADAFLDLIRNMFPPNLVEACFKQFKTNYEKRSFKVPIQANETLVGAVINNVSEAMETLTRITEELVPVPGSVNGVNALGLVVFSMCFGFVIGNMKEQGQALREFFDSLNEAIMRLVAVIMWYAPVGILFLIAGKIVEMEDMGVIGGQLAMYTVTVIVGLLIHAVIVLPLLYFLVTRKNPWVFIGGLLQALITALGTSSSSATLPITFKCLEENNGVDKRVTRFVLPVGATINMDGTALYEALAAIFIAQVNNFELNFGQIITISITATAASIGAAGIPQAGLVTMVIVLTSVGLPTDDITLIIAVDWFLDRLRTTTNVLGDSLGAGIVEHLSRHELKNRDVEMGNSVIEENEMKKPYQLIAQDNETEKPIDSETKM

For the compound `N#CC1=C(N)OC2=C(C(=O)CC(c3ccccc3)C2)C1c1ccccc1` (stereo unspecified), the IC50 in experiment [1] (read-out: IC50) is 3.9 µM.
On to `CC1C(C#N)=C(N)OC2=C1C(=O)CC(c1cccc3ccccc13)C2` (stereo unspecified), for which, in experiment [1] (read-out: IC50), the IC50 came to 0.42 µM.
The same measure, in the same setting: under `CC1(C)C(C#N)=C(N)OC2=C1C(=O)CC(c1ccccc1)C2` (stereo unspecified) stands over 300 µM; under `N#CC1=C(N)OC2=C(C(=O)NC(c3ccccc3)C2)C1c1ccccc1` (stereo unspecified), over 300 µM; under `N#CC1=C(N)OC2=C(C(=O)OC(c3ccccc3)C2)C1c1ccccc1` (stereo unspecified), over 300 µM.
For `N#CC1=C(N)OC2=C(C(=O)CN(c3ccccc3)C2)C1c1ccccc1` (stereo unspecified), the IC50 in experiment [2], in experiment [1] (read-out: pIC50 (converted)) and in experiment [3] was over 100 µM throughout.
For the compound `N#CC1=C(N)OC2=C(C(=O)CN(Cc3ccccc3)C2)C1c1ccccc1` (stereo unspecified), the IC50 was over 300 µM in experiment [2], 16.2 µM in experiment [1] (read-out: pIC50 (converted)) and over 300 µM in experiment [3].
For the compound `N#CC1=C(N)OC2=C(C(=O)CN(C(=O)c3ccccc3)C2)C1c1ccccc1` (stereo unspecified), the IC50 in experiment [2], in experiment [1] (read-out: pIC50 (converted)) and in experiment [3] was over 100 µM in each case.
`C[C@@H](c1ccccc1)N1CC(=O)C2=C(C1)OC(N)=C(C#N)[C@H]2c1ccccc1`: the IC50 is over 300 µM in experiment [2], 5.25 µM in experiment [1] (read-out: pIC50 (converted)) and over 300 µM in experiment [3].
On to `C[C@@H](c1ccccc1)N1CC(=O)C2=C(C1)OC(N)=C(C#N)[C@@H]2c1ccccc1`, for which the values for the IC50 in experiment [2], in experiment [1] (read-out: pIC50 (converted)) and in experiment [3] were over 300 µM, over 316 µM and over 300 µM, respectively.
For the compound `C[C@H](c1ccccc1)N1CC(=O)C2=C(C1)OC(N)=C(C#N)[C@@H]2c1ccccc1`, the IC50 was over 300 µM in experiment [2], over 316 µM in experiment [1] (read-out: pIC50 (converted)) and over 300 µM in experiment [3].
In the case of `C[C@H](c1ccccc1)N1CC(=O)C2=C(C1)OC(N)=C(C#N)[C@H]2c1ccccc1`, the IC50 in experiment [2] was over 300 µM; in experiment [1] (read-out: pIC50 (converted)) it was 3.72 µM; in experiment [3], over 300 µM.
